What was measured:
SH-SY5Y [1] = test: Cytotoxicity against human SH-SY5Y cells assessed as cell viability after 48 hrs by MTT assay; assay type: functional, cell-based
How it was run: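 SH-SY5Y cells incubated with compound for 48 h and viability measured by MTT. Values are mean ± SEM of 8-12 determinations.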

SH-SY5Y [2] = test: Cytotoxicity against human SH-SY5Y cells assessed as reduction of total cellular NAD(P) level at 1 uM relative to control; assay type: functional; set-up: scale not given: the % may be the effect or the level left
SH-SY5Y [3] = test: Cytotoxicity against human SH-SY5Y cells assessed as reduction of total cellular NAD(P) level; assay type: functional, cell-based
CCRF-CEM = test: Growth inhibition of human CCRF-CEM cells by sulforhodamine B assay; assay type: functional
A549 = test: Growth inhibition of human A549 cells by sulforhodamine B assay; assay type: functional
EKVX = test: Growth inhibition of human EKVX cells by sulforhodamine B assay; assay type: functional
HOP-62 = test: Growth inhibition of human HOP62 cells by sulforhodamine B assay; assay type: functional
HOP-92 = test: Growth inhibition of human HOP92 cells by sulforhodamine B assay; assay type: functional
NCI-H226 = test: Growth inhibition of human NCI-H226 cells by sulforhodamine B assay; assay type: functional
NCI-H23 = test: Growth inhibition of human NCI-H23 cells by sulforhodamine B assay; assay type: functional
NCI-H322M = test: Growth inhibition of human NCI-H322M cells by sulforhodamine B assay; assay type: functional
COLO 205 = test: Growth inhibition of human COLO205 cells by sulforhodamine B assay; assay type: functional
HCT-116 = test: Growth inhibition of human HCT116 cells by sulforhodamine B assay; assay type: functional
HCT-15 = test: Growth inhibition of human HCT15 cells by sulforhodamine B assay; assay type: functional
KM12 = test: Growth inhibition of human KM12 cells by sulforhodamine B assay; assay type: functional
SF-295 = test: Growth inhibition of human SF295 cells by sulforhodamine B assay; assay type: functional
SNB-19 = test: Growth inhibition of human SNB19 cells by sulforhodamine B assay; assay type: functional
SNB-75 = test: Growth inhibition of human SNB75 cells by sulforhodamine B assay; assay type: functional
M14 = test: Growth inhibition of human M14 cells by sulforhodamine B assay; assay type: functional
MDA-MB-435 = test: Growth inhibition of human MDA-MB-435 cells by sulforhodamine B assay; assay type: functional
[4] = read-out: LC50 (the source's name)

## O=C(CCCCCCCn1cc(-c2cccnc2)nn1)Nc1ccccc1-c1ccccc1
SH-SY5Y [1]
  IC50: 0.0038 µM
SH-SY5Y [2]
  Activity: 11.6%
SH-SY5Y [3]
  IC50: 0.003 µM
CCRF-CEM
  GI50: 3.28 µM
  TGI: > 100 µM
CCRF-CEM; [4]
  CC50: > 100 µM
A549
  GI50: 2.1 µM
  TGI: > 100 µM
A549; [4]
  CC50: > 100 µM
EKVX
  GI50: 8.46 µM
  TGI: > 100 µM
EKVX; [4]
  CC50: > 100 µM
HOP-62
  GI50: 23.8 µM
  TGI: > 100 µM
HOP-62; [4]
  CC50: > 100 µM
HOP-92
  GI50: 97.4 µM
  TGI: > 100 µM
HOP-92; [4]
  CC50: > 100 µM
NCI-H226
  GI50: 15.5 µM
  TGI: 51.7 µM
NCI-H226; [4]
  CC50: > 100 µM
NCI-H23
  GI50: 15.1 µM
  TGI: > 100 µM
NCI-H23; [4]
  CC50: > 100 µM
NCI-H322M
  GI50: 23.1 µM
  TGI: > 100 µM
NCI-H322M; [4]
  CC50: > 100 µM
COLO 205
  GI50: 1.18 µM
  TGI: 36 µM
COLO 205; [4]
  CC50: > 100 µM
HCT-116
  GI50: 0.0403 µM
  TGI: > 100 µM
HCT-116; [4]
  CC50: > 100 µM
HCT-15
  GI50: 0.257 µM
  TGI: > 100 µM
HCT-15; [4]
  CC50: > 100 µM
KM12
  GI50: 1.03 µM
  TGI: 27.2 µM
KM12; [4]
  CC50: > 100 µM
SF-295
  GI50: 0.655 µM
  TGI: > 100 µM
SF-295; [4]
  CC50: > 100 µM
SNB-19
  GI50: 0.45 µM
  TGI: > 100 µM
SNB-19; [4]
  CC50: > 100 µM
SNB-75
  GI50: 29.8 µM
  TGI: > 100 µM
SNB-75; [4]
  CC50: > 100 µM
M14
  GI50: 0.166 µM
  TGI: 20.7 µM
M14; [4]
  CC50: > 100 µM
MDA-MB-435
  GI50: 0.399 µM
  TGI: 13.3 µM
MDA-MB-435; [4]
  CC50: > 100 µM
